We go through 21 molecules from ChEMBL document CHEMBL1139544, “Potent, orally active corticotropin-releasing factor receptor-1 antagonists containing a tricyclic pyrrolopyridine or pyrazolopyridine core” (J Med Chem, 2005).

SMILES strings stand for the structures.

For data set [1], the target named is T1, Corticotropin-releasing factor receptor 1 (Homo sapiens, UniProt P34998).
T1 sequence (P34998 whole entry): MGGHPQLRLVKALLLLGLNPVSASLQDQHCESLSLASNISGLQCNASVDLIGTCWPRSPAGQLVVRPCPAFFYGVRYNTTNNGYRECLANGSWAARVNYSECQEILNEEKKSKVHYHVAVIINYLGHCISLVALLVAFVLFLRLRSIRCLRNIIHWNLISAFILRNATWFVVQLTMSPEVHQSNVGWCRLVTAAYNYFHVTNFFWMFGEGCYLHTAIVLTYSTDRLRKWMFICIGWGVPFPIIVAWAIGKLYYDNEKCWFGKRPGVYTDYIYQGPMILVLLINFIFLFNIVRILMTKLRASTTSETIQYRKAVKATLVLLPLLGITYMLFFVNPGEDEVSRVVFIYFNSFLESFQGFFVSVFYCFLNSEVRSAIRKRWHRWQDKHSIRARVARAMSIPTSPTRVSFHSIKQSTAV
Kind of data set: Inhibition of [125I]sauvagine binding to corticotropin releasing factor receptor 1 expressed in LtK- cells; Not active (<30% inhibition at 10 uM). Type of data set: cell-based.

Data set [2] deals with T1, Corticotropin-releasing factor receptor 1. Kind of data set: Inhibition of [125I]sauvagine binding to corticotropin releasing factor receptor 1 expressed in LtK- cells. Type of data set: cell-based.
A short description of data set [3]: Total body clearance in rat following administration of 10 mg/kg, p.o. and 10 mg/kg i.v. It counts as ADME, organism-based. To be noted: in vivo, iv. In a few lines:
(§1)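 Male Sprague Dawley rats were given one compound intravenously via tail vein and by oral gavage (N = 3/time point), dosed in purified water at 2 mL/kg. Terminal blood and brain were taken at set times for composite sampling. Plasma was acetonitrile-precipitated and analysed by LC-MS/MS (LLOQ 5 ng/mL). Parameters came from a noncompartmental model.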

Data set [4] in a line: Bioavailability in rat following administration of 10 mg/kg, p.o. and 10 mg/kg i.v. As to conditions: in vivo, po. It counts as ADME, organism-based. In a few lines:
as §1

The nature of data set [5]: Volume of distribution in rat following administration of 10 mg/kg, p.o. and 10 mg/kg, i.v. Type of data set: ADME, organism-based. As to conditions: in vivo, iv. In a few lines:
as §1

The target of data set [6] is Corticotropin releasing factor receptor (Rattus norvegicus, UniProt P47866+P35353). Kind of data set: Inhibition of corticotropin releasing factor stimulated adrenocorticotropic hormone release from rat pituitary cells. Type of data set: functional, cell-based. To be noted: pituitary gland cell. In outline:
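Pituitaries from 7-week-old female Sprague Dawley rats were digested with collagenase and plated at 40 000 cells/well in 3% FCS/BBM-T for 2-3 days. Compound (1 pM–1 µM) was added with 0.5 nM r/hCRF for 4 h at 37 °C. ACTH in the medium was measured by RIA, and IC50 was obtained by nonlinear curve fitting.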

Data set [7] is described as follows: Half life in rat following administration of 10 mg/kg, p.o. and 10 mg/kg i.v. Type of data set: ADME, organism-based. As to conditions: in vivo. In a few lines:
as §1

Data set [8] can be described thus: Half life in rat following administration of 2 mg/kg, p.o. and 1 mg/kg, i.v. It counts as ADME, organism-based. As to conditions: in vivo. In outline:
(§2)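 Cassette study in male Sprague Dawley rats: five compounds were co-administered at 2 mg/kg po (gavage) and by tail-vein iv (N = 3/time point), in purified water at 2 mL/kg. Composite terminal plasma sampling was used. Plasma was acetonitrile-precipitated for LC-MS/MS (LLOQ 5 ng/mL). Parameters came from a noncompartmental model.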

Data set [9] can be described thus: Total body clearance in rat following administration of 2 mg/kg, p.o. and 1 mg/kg, i.v. Type of data set: ADME, organism-based. As to conditions: in vivo, iv. In outline:
as §2

Data set [10] is described as follows: Volume of distribution in rat following administration of 2 mg/kg, p.o. and 1 mg/kg, i.v. As to conditions: in vivo, iv. It counts as ADME, organism-based. In outline:
as §2

Data set [11] is described as follows: Bioavailability in rat (dose 2 mg/kg p.o. and 1 mg/kg, i.v.). Type of data set: ADME, organism-based. As to conditions: in vivo, po. In outline:
as §2

Data set [12] can be described thus: Half life in rat following administration of 10 mg/kg, p.o. and 5 mg/kg, i.v. It counts as ADME, organism-based. To be noted: in vivo. In outline: as §1
A short description of data set [13]: Volume of distribution in rat following administration of 10 mg/kg, p.o. and 5 mg/kg, i.v. It counts as ADME, organism-based. As to conditions: in vivo, iv. In outline: as §1
Data set [14] is described as follows: Total body clearance in rat following administration of 10 mg/kg, p.o. and 5 mg/kg, i.v. As to conditions: in vivo, iv. Type of data set: ADME, organism-based. In a few lines:
as §1

Data set [15] is described as follows: Bioavailability in rat following administration of 10 mg/kg, p.o. and 5 mg/kg, i.v. To be noted: in vivo, po. It counts as ADME, organism-based. In outline: as §1
Data set [16] in a line: Total body clearance in rat following administration of 10 mg/kg, p.o. and 10 mg/kg, i.v. Type of data set: ADME, organism-based. To be noted: in vivo, iv. In outline:
as §1

Data set [17] in a line: Bioavailability in rat (dose 10 mg/kg p.o. and 10 mg/kg, i.v.). Type of data set: ADME, organism-based. As to conditions: in vivo, po. In outline:
as §1

Data set [18] in a line: Half life in rat following administration of 10 mg/kg, p.o. and 10 mg/kg, i.v. Type of data set: ADME, organism-based. To be noted: in vivo. In a few lines: as §1

The Ki is the equilibrium dissociation constant of an inhibitor or competing ligand from its target. High values mean lower affinity, low ones higher affinity. In the case of `CCCC(CCC)N1CCc2c3c1cc(C)nc3nn2-c1ccc(Cl)cc1Cl`, in [1], the inhibitory constant (Ki) result was “Not Active”.

In the case of `CCCC(CCC)N1CCc2cn(-c3ccccc3OC)c3nc(C)cc1c23`, the affinity in [2], expressed as Ki, was 55 nM. That is a double-digit nanomolar value.

`COCC(COC)N1CCc2cn(-c3ccc(Cl)cc3C#N)c3nc(C)cc1c23` came in with a Ki in data set [2] of 120 nM.

With `CCCC(CCC)N1CCc2cn(Cc3ccc(Cl)cc3C)c3nc(C)cc1c23`, in [2], the affinity corresponds to a Ki of 1900 nM.

As to `CCCC(CCC)N1CCc2cn(-c3ccc(Cl)cc3C#N)c3nc(C)cc1c23`, the Ki in data set [2] amounted to 13 nM.

What is called bioavailability is dose-corrected exposure relative to a reference, in per cent. Read a high bioavailability as much systemic uptake. Broadly, the IC50 is the concentration at which inhibition is half-maximal. A higher IC50 goes with weaker potency. The term half-life denotes the time in which the quantity being followed falls by half. As to `CCCC(CCC)N1CCc2cn(-c3ccc(C)cc3Cl)c3nc(C)cc1c23`, the clearance in data set [3] is 70 mL/min/kg. Also, affinity in [2] was put at a Ki of 3.5 nM. The same molecule registered a bioavailability in data set [4] of 24%. The molecule also came in with a Vd in data set [5] of 38 L/kg. The molecule also came in with an IC50 in [6] of 14 nM. In addition, in data set [7], the half-life is 6.3 h.

The molecule `CCC(COC)N1CCc2cn(-c3c(C)cc(Cl)cc3C)c3nc(C)cc1c23` (stereo unspecified) had a half-life in [8] of 2.5 h. The inhibition constant Ki in data set [2] turned out to be 16 nM. In [9], this molecule had a clearance of 87 mL/min/kg. The molecule also yielded a Vd in data set [10] of 19 L/kg. Moreover, in data set [11], the bioavailability was 66%. The molecule further had a half-inhibitory concentration (IC50) in data set [6] of 27 nM.

With `CCCC(CCC)N1CCc2nn(-c3ccc(Cl)cc3Cl)c3nc(C)cc1c23`, the half-life in data set [12] was 12 h. Further, in data set [2], the affinity corresponds to a Ki of 2.9 nM. In data set [13], the Vd came to 44 L/kg. In data set [14], the clearance was found to be 43 mL/min/kg. The molecule also displayed an IC50 in [6] of 6.8 nM. In [15], this molecule had a bioavailability of 7%.

In turn, `CCC(CC)N1CCc2cn(-c3ccc(OC(F)(F)F)cc3C)c3nc(C)cc1c23` gave a half-life in [8] of 33 h. The molecule further had a Ki in [2] of 6 nM. In data set [9], this molecule displayed a clearance of 28 mL/min/kg. Further, in data set [10], the Vd is 80 L/kg. Besides, the bioavailability in data set [11] came to 76%. In addition, the IC50 in data set [6] was 48 nM.

In data set [2], `CCCC(CCC)N1CCc2cn(-c3ccc(C)cc3)c3nc(C)cc1c23` gave an inhibition constant Ki of 30 nM.

As to `CCCCN(CC)c1nc(C)nc2c1c(C)c(C)n2-c1c(C)cc(C)cc1C` [ANTALARMIN], the affinity in [2] corresponds to a Ki of 3.1 nM.

In the case of `CCCC(CCC)N1CCc2cn(-c3ccc(OC)nc3OC)c3nc(C)cc1c23`, the clearance in data set [16] worked out at 70 mL/min/kg. Besides, the bioavailability in [17] is 50%. In data set [18], the half-life is 10 h. In [2], the affinity corresponds to a Ki of 5.4 nM. The same molecule had a Vd in data set [5] of 62 L/kg. In [6], this molecule came in with a 50% inhibitory concentration (IC50) of 29 nM.

In data set [16], `CCCC(CCC)N1CCc2cn(-c3ccc(S(C)(=O)=O)cc3Cl)c3nc(C)cc1c23` returned a clearance of 152 mL/min/kg. The molecule also showed a bioavailability in data set [17] of 74%. For the same molecule, in [18], the half-life was 5 h. Besides, the affinity in [2] corresponds to a Ki of 13 nM. The Vd in data set [5] is 66 L/kg. In addition, the concentration for half-maximal inhibition (IC50) in data set [6] turned out to be 250 nM.

The molecule `CCCC(CCC)N1CCc2cn(-c3ccc(Cl)cc3Cl)c3nc(C)cc1c23` yielded a Ki in data set [2] of 4.2 nM.

In the case of `CCCC(CCC)N1CCc2cn(-c3cccc(OC)c3)c3nc(C)cc1c23`, in data set [2], the Ki was 190 nM.

As to `Cc1cc2c3c(cn(-c4ccc(Cl)cc4C#N)c3n1)CCN2C`, the Ki entry in data set [1] was “Not Active”.

As for `CCCCN1CCc2cn(-c3ccc(Cl)cc3C#N)c3nc(C)cc1c23`, the affinity in data set [2], expressed as Ki, was 49 nM.

In the case of `CCC(CC)N1CCc2cn(-c3ccc(Cl)cc3C#N)c3nc(C)cc1c23`, the affinity in data set [2], expressed as Ki, was 62 nM.

Take `CCCC(CCC)N1CCc2cn(-c3ccc(OC)cc3C)c3nc(C)cc1c23`: the clearance in data set [16] was 107 mL/min/kg. This molecule registered a bioavailability in data set [17] of 18%. In data set [18], the half-life was 5.7 h. In data set [2], this molecule came in with an inhibition constant (Ki) of 6.5 nM. Also, the Vd in data set [5] stood at 53 L/kg. The IC50 in data set [6] was 39 nM.

On to `CCCC(CCC)N1CCc2cn(-c3ccc(C#N)cc3Cl)c3nc(C)cc1c23`, for which the affinity in data set [2], expressed as Ki, was 7.2 nM. In other words, the single-digit nanomolar range.

`CCC(COC)N1CCc2cn(-c3ccc(Cl)cc3C#N)c3nc(C)cc1c23` (stereo unspecified) registered an inhibition constant (Ki) in data set [2] of 40 nM.
